mABHD4 FP = inhibits mouse alpha/beta hydrolase domain 4. Q8VD66. purified mABHD4, FP-Rh probe fluorescence polarization. inhibition, % at 8.92 µM. 370,000 compounds, 0.54% hits. AID 720543;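 active = inhibition exceeding the mean over every tested compound plus 3 SD, cut at about 30% in these data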;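 note: 0% = plate median of compound wells and 100% = S159A mutant with DMSO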
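Material: mouse ABHD4 enzyme, wild type; Benchmarks: S159A mutant high control, sample median low control; Buffer or medium: HEPES pH 7.0, NaCl, Pluronic buffer; Signal: fluorescence polarization; Read-out: percent inhibition of probe binding, normalized to plate controls; Timing: pre-incubation 45 min, probe exposure 60 min, at 25 °C; Dosing: 8.92 µM, single dose.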
PAFAH1B3 FP inh = inhibitors of human PAFAH1B3; recombinant PAFAH1B3, FP-rhodamine probe, fluorescence polarization; 340,000 compounds, 0.28% hits; AID 492972; inhibition, % at 3.39 µM;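 active = inhibition above the screen-wide average of all tested compounds plus 3 SD, cut at about 25% in these data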;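 note: 0% = enzyme with DMSO only and 100% = wells lacking PAFAH1B3 protein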
Target sequence (Q15102 whole entry, looked up): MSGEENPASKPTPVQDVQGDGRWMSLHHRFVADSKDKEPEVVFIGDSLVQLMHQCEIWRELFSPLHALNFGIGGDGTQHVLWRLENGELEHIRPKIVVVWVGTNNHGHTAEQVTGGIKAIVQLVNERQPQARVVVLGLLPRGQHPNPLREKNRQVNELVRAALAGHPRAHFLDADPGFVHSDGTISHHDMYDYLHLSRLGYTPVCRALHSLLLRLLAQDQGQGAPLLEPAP
PAFAH1B2 FP inh = inhibitors of human PAFAH1B2; recombinant PAFAH1B2, FP-rhodamine activity probe, fluorescence polarization; inhibition, % at 3.39 µM; 340,000 compounds, 1.2% hits; AID 492953;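 active = inhibition above the mean of all tested compounds plus 3 SD, cut at about 24% in these data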;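 note: 0% = enzyme with DMSO and 100% = wells lacking PAFAH1B2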
Target sequence (P68402 whole entry, looked up): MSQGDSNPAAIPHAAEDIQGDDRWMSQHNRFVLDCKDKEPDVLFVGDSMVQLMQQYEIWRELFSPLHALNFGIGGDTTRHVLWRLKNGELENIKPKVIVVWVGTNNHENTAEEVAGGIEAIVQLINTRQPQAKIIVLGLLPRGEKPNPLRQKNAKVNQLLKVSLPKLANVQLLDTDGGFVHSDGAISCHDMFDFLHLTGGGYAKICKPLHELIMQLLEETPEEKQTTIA
HTRA1 inhibitor = blocks human HTRA1 serine peptidase; Q92743; recombinant HTRA1, FP-rhodamine activity-based probe, fluorescence polarization; inhibition, % at 5.96 µM; 340,000 compounds, 0.5% hits; AID 504803; in the data active = inhibition above about 36%;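 note: 0% = enzyme with DMSO and 100% = wells lacking enzyme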
pPAFAH FP inh = pPAFAH (human) enzyme inhibition; Q13093; recombinant pPAFAH, FP-rhodamine probe fluorescence polarization; inhibition, % at 3.39 µM; 330,000 compounds, 1.5% hits;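 active = inhibition above the mean inhibition across the screen plus 3 SD, cut at about 25% in these data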;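 note: inhibitors block binding of the rhodamine activity-based probe so polarization drops; 0% = enzyme with DMSO and 100% = wells lacking pPAFAH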
PAFAH2 FP inh = PAFAH2 (human) inhibition; Q99487; recombinant PAFAH2, FP-rhodamine activity probe, fluorescence polarization; inhibition, % at 3.39 µM; 340,000 compounds, 0.99% hits; AID 492956;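 active = inhibition above the mean over all tested compounds plus 3 SD, cut at about 30% in these data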;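 note: inhibitors block probe labeling of enzyme so polarization drops; 0% = enzyme with DMSO and 100% = wells lacking PAFAH2 protein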
Starred values were filed as active, the others as inactive; x = not tested or not shown; + = active, no number. Most compounds without a hit are left out; they make up all but 2.8% or so of the library.

SMILES	mABHD4 FP	PAFAH1B3 FP inh	PAFAH1B2 FP inh	HTRA1 inhibitor	pPAFAH FP inh	PAFAH2 FP inh
Cc1ccc(S(=O)(=O)N2CC(O)C[C@H]2C(=O)OCC(=O)Nc2ccc(N3CCCCC3)cc2)cc1C (stereo partly drawn)	7	3	1	-5	25*	9
CCOc1ccc(C(=O)OCC(=O)NCCNC(=O)COC(=O)c2ccc(OCC)cc2)cc1	8	5	-1	2	3	-2
Cc1ccccc1CN1CCCCC(NC(=O)c2ccc(COc3ccccc3)cc2)C1=O (stereo not drawn)	-3	x	x	x	x	x
COc1ccc2ccc3c(c2c1)N=CC1(O3)N(C)c2ccccc2C1(C)C (stereo not drawn)	x	14	1	28	33*	5
O=C(Cc1ccc(Cl)cc1)NNC1CC(=O)N(c2ccc3ccccc3c2)C1=O (stereo not drawn)	-18	5	25*	-5	5	-1
CC(=O)N(c1ccc2oc(=O)sc2c1)S(=O)(=O)c1cccs1	12	5	4	3	2	23
Cc1n[nH]c(C)c1S(=O)(=O)NC(C)Cc1ccccn1 (stereo not drawn)	-1	x	x	x	x	x
CCOc1ccc(NC(=O)C2C(C(=O)O)C3(Cl)C(Cl)=C(Cl)C2(Cl)C3(Cl)Cl)cc1 (stereo not drawn)	-2	x	x	x	8	x
COc1ccc(-n2c(SCC(=O)Nc3cccc4ccccc34)nnc2-c2ccco2)cc1	-11	x	x	x	x	x
CCC[C@H]1[C@@H](NC(=O)C2CCC2)CC[C@@]23CCCN2C(=O)CCC[C@@H]13	-5	x	x	x	x	x
CCN(CC)C(=O)c1ccc2c(c1)NC(=O)C(C)(C)O2	-3	x	x	x	x	x
O=C(COC(=O)C1CC2C=CC1C2)NCCc1ccccc1 (stereo not drawn)	-3	9	2	9	1	3
CC(NCc1ccco1)C(=O)N1CCN(Cc2ccccc2F)CC1 (stereo not drawn)	-2	x	x	x	x	x
COCCOC(=O)c1c(C)nc(SCC(=O)Nc2ccc(OC)cc2)c(C#N)c1-c1ccco1	-9	5	-3	-9	27*	1
O=C(CCc1nc(-c2ccccc2F)no1)NCCc1c[nH]c2ccccc12	0	x	x	x	x	x
O=c1[nH]c(CSc2nc3ccccc3s2)nc2ccccc12	-8	3	31*	-9	-1	-1
CC(C)NC(=O)CC1C(=O)NCCN1CC(c1ccccc1)c1ccccc1 (stereo not drawn)	5	8	-1	3	29*	-2
COc1cccc(C(=O)Nc2cccc(NC(=O)c3ccccc3Cl)c2)c1	-23	-10	-4	-45	3	-4
CCS(=O)(=O)N1CCCC(C(=O)NCCc2ccc(C)cc2)C1 (stereo not drawn)	1	-2	5	0	0	7
CCC(=O)c1ccc(OCC(=O)NCC2COc3ccccc3O2)cc1 (stereo not drawn)	4	6	2	3	2	2
C=CCCC1CN(Cc2ccc(OC)cc2)S(=O)(=O)c2c(Oc3ccc(OC)cc3)cccc2O1 (stereo not drawn)	-7	x	x	x	x	x
Cc1nc(-c2cccc(S(=O)(=O)N3CCC(C)CC3)c2)cs1	-4	1	30*	-15	1	3
COC(=O)C[C@@H]1CC[C@@H]2[C@@H](COc3ccc(NC(C)=O)cc3C(=O)N2C)O1	3	x	x	x	x	x
CC(=O)Nc1ccc(C(=O)OCC(=O)Nc2ccccc2Sc2ccccc2)cc1	-31	-2	-7	-79	-1	24
Cc1cc(Br)ccc1OCC(=O)NNC(=O)Cc1ccccc1	-7	-4	1	0	2	14
SMILES	mABHD4 FP	PAFAH1B3 FP inh	PAFAH1B2 FP inh	HTRA1 inhibitor	pPAFAH FP inh	PAFAH2 FP inh
CN(C)C(=O)C[C@H]1CC[C@H]2[C@H](COc3ccc(NC(=O)C4CC4)cc3C(=O)N2C)O1	2	x	x	x	x	x
Cc1ccc(C2C(C#N)=C(N)SC(N)=C2C#N)cc1	-13	-30	-15	-29	x	-67
Cc1c(C)c2ccc(OC(C)C(=O)N[C@@H](Cc3c[nH]c4ccccc34)C(=O)O)c(C)c2oc1=O (stereo partly drawn)	-4	3	24*	2	-2	1
c1ccc(-c2c[nH]c3ccc(OCc4ccc5ccccc5n4)c(-c4ccccc4)c23)cc1	-3	x	x	x	x	x
CC1CCCCC1NS(=O)(=O)c1ccc(S(=O)(=O)N2CCCC2)cc1 (stereo not drawn)	1	3	14	-10	26*	2
O=C(O[C@H]1CC[C@@]23CCCN2C(=O)CCC[C@H]3C1)N1CCN(c2ccccc2)CC1	12	x	x	x	x	x
CCCN(CC1CC1)C(=O)CNc1nnnn1-c1ccccc1	-3	x	x	x	x	x
CSc1ccc(CN2CCN(CC=C(C)C)C(CCO)C2)cc1 (stereo not drawn)	0	10	-1	3	25*	-5
O=C(CCl)N(c1ccccc1)C1CCCCC1	0	2	33*	-4	0	0
Cc1ccccc1NS(=O)(=O)c1ccc(C(=O)N2CCCCCC2)cc1	-2	-3	-1	-4	25*	13
CN(C)c1ccc(NC(=O)NC2CCCCN(Cc3cccc(Cl)c3)C2=O)cc1 (stereo not drawn)	11	x	x	x	x	x
CCOC(=O)CCCCC(=O)c1[nH]c(=O)[nH]c1CSc1nc2ccccc2[nH]1	6	24	25*	22	4	27
CC1C2(C)OC(=N)C(C#N)(C(C)O2)C1(C#N)C#N (stereo not drawn)	x	60*	53*	24	4	75*
COc1ccc(Sc2ccc(/C=C3\C(=O)NN(c4ccccc4)C3=O)o2)cc1	20	15	42*	5	29*	34*
O=C(COC(=O)CC1CCCC1)Nc1cc2c(cc1Cl)C(=O)c1ccccc1C2=O	19	-3	2	9	13	10
COC(=O)[C@H](CC(C)C)N(Cc1cn(CC2CCCCC2)nn1)S(=O)(=O)c1ccc(F)cc1Br	7	x	x	x	x	x
CCCCCCCCCCCCCCCC[N+](C)(C)CCN(Cc1ccc(OC)cc1)c1ncccn1	x	11	2	52*	32*	14
CCCCCN(C(=O)CSc1n[nH]c(-c2ccc(C)cc2)n1)c1c(N)n(CCCC)c(=O)[nH]c1=O	-2	4	29*	-7	-3	-2
COc1ccc(C(=O)O)cc1S(=O)(=O)N1CCCc2ccccc21	2	6	26*	4	3	-1
CC(=O)N1CC=C2C(C#N)=C(N)C(C#N)(C#N)C(CCc3ccccc3)C2C1 (stereo not drawn)	6	10	13	4	4	-6
NNC(=O)c1ccc(COc2ccc(Br)cc2)o1	-4	-1	25*	-17	1	1
CCCCCCCc1nc2c(=O)n(C)c3ccccc3c2o1	-1	4	1	3	31*	5
Cc1cccc(Oc2cc(NC(=O)Cn3cnc([N+](=O)[O-])n3)cc([N+](=O)[O-])c2)c1	-36	-2	1	-28	29*	-13
O=C(Nc1nnc(SCc2ccc(F)cc2)s1)C1CC(=O)N(c2ccc3c(c2)OCCO3)C1 (stereo not drawn)	10	-3	4	-10	26*	0

Compound activity as filed in PubChem BioAssay.
